# Screens: PubChem BioAssay, several laboratories
# The list is not random: actives were taken first. Their share in the collection is about 2.8%.
# NPY-Y1 antag: blocks the human neuropeptide Y Y1 receptor; AID 1040; 200,000 tested, 1% active; P25929; inhibition, % at 3.6 µM; HEK293-CNG Y1 cells, membrane potential fluorescence; NPY at EC95, then isoproterenol;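 active = inhibition above the campaign mean inhibition of all tested compounds plus 3 SD, cut at about 20% in these data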;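 also: 0% = DMSO wells given NPY plus isoproterenol and 100% = isoproterenol alone without NPY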
#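 Material: HEK293 Y1/CNG channel cell line; also added: NPY (25 nM), isoproterenol (1 µM), Ro 20-1724 (25 µM); doses: one concentration, 3.6 µM, in 0.4% DMSO; schedule: compound incubation 1 h at room temperature, readout 45 min post-stimulation; technique: membrane potential fluorescence; measure: fluorescence ratio normalized to % inhibition between controls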
# NPY1 pot ag: human NPY-Y1 potentiation or agonism, primary screen | NPY-Y1 expressing cells, potentiator/agonist activation | 220,000 tested, 0.37% active | P25929 | activation, % at 3.6 µM; in the data active = activation above about 33%, passing the limit was not always enough;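 also: cells stimulated with NPY at EC10 then isoproterenol at EC100; 0% = low agonist plus stimulus and 100% = saturating agonist plus stimulus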
# EP2 modulator: modulators of human EP2 prostaglandin E2 receptor; P43116; EP2-expressing cells, cAMP HTRF FRET, PGE2 co-stimulation; induction, % at 25 µM; 260,000 tested, 0.83% active; AID 940;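 active = compounds whose cAMP rise, as percent of the full-agonist control response, exceeds 60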;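 also: rat C6 glioma line stably carrying human EP2 under a CMV promoter; the protocol text gives 20 µM as final concentration; 100% = response of wells given 1 µM PGE2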
# Target sequence (P43116 whole entry, looked up): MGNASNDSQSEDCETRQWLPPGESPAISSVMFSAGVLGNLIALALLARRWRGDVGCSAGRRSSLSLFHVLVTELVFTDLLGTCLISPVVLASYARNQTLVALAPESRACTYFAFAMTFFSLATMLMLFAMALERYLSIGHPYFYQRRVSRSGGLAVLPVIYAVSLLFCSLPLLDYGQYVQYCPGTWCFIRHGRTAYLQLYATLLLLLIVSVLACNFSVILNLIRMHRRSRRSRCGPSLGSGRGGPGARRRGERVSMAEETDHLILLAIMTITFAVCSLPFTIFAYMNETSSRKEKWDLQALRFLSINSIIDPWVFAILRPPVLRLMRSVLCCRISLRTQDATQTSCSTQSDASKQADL
# EP2 antag: blocks the human prostaglandin E2 receptor EP2. 260,000 tested, 0.52% active. inhibition, % at 25 µM. C6 glioma cells expressing human EP2, cAMP TR-FRET; cells stimulated with saturating PGE2. P43116;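 active = percent inhibition above 40 after rounding to a whole number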;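 also: rat C6 glioma host cells with rolipram phosphodiesterase inhibitor present; the protocol text gives 20 µM as final concentration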
# NPY-Y2 antag: NPY-Y2 (human) receptor antagonism | NPY-Y2 expressing cells, antagonist mode | inhibition, % at 2.7 µM | 140,000 tested, 0.99% active; in the data active = inhibition above about 17%;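 also: 0% = vehicle with agonist challenge and 100% = reference antagonist with challenge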
# Target sequence (P49146 whole entry, looked up): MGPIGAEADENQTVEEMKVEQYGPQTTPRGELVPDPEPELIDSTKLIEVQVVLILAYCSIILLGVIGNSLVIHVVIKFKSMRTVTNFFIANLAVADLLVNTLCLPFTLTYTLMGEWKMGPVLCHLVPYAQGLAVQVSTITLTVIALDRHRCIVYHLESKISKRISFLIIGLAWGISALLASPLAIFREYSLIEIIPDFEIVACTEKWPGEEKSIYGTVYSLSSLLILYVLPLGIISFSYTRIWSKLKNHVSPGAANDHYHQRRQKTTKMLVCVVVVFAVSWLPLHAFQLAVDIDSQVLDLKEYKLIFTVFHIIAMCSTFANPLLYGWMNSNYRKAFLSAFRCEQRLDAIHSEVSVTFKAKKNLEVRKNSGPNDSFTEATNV
# NPY2 pot ag: potentiates or activates human NPY-Y2 receptor; 220,000 tested, 0.45% active; cells expressing NPY-Y2, potentiator/agonist read-out; P49146; activation, % at 3.6 µM; in the data active = activation above about 27%;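 also: cells stimulated with NPY near EC25 plus isoproterenol at EC100; 0% = vehicle plus submaximal agonist and 100% = vehicle plus saturating agonist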
# NPY1 antag ctr: counter-screen for NPY-Y2 antagonists: human NPY-Y1 antagonism; cell-based NPY-Y1 antagonism counterscreen; inhibition, % at 3.6 µM; shares compounds with NPY-Y2 antag; AID 1256; 710 tested, 19% active;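 also: cells challenged with NPY then isoproterenol with cAMP sensed through a CNG channel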
# NPY2 antag conf: human NPY-Y2 antagonism, confirmation. shares compounds with NPY-Y2 antag. HEK293 NPY-Y2 CNG channel, membrane potential fluorescence. inhibition, % at 2.8 µM. 710 tested, 32% active;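 active = mean inhibition of triplicate wells above the hit cutoff set in the primary screen, cut at about 17% in these data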;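 also: 0% = DMSO with NPY challenge and 100% = BIIE0246 high control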
# EP2 cAMP induct: EP2 receptor cAMP induction, counter-screens negative; shares compounds with EP2 modulator; C6 glioma EP2 cells, cAMP HTRF induction; plus low (about EC15) PGE2 agonist; calls only at 20 µM (by protocol); 1,300 tested, 47% active; AID 1080;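 active = cAMP induction above 50% in the main assay while under 30% in all four parallel counter assays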;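 also: rat C6 glioma cells stably expressing human EP2 receptor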
# NPY-Y1 ant conf: human NPY-Y1 antagonism, confirmation | inhibition, % at 3.6 µM | 1,200 tested, 21% active | AID 1254 | HEK293-CNG NPY-Y1, membrane potential fluorescence, cAMP; NPY challenge against isoproterenol-raised cAMP | shares compounds with NPY-Y1 antag;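 also: 0% = vehicle with agonist plus stimulus and 100% = stimulus alone without agonist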
# NPY2 antag ctr: counter-screen for NPY-Y1 antagonists: human NPY-Y2 antagonism; 1,200 tested, 28% active; HEK293 NPY-Y2 CNG membrane potential fluorescence; cells given NPY, then isoproterenol; inhibition, % at 3.6 µM; shares compounds with NPY-Y1 antag; in the data active = inhibition above about 17%;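 also: 0% = DMSO with agonist challenge and 100% = reference antagonist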
# * hit, by the source's call; i = inactive; x = no result given; + = active, no number; ! = repeats disagree. Rule as the data show it, unless noted: active = inhibition above about 20%; inactive = the rest.
SMILES,NPY-Y1 antag,NPY1 pot ag,EP2 modulator,EP2 antag,NPY-Y2 antag,NPY2 pot ag,others
C[C@H](N)[C@H](O)c1ccc(O)c(O)c1,x,x,74*,8,x,x,EP2 cAMP induct=i
CCCCn1c(=O)c(C(=O)NCc2ccco2)c(O)c2ccccc21,-3,2,67*,5,x,0,EP2 cAMP induct=+
CC(C)C(=O)N1CCCc2cc(C(O)CN3CC=C(c4ccc(F)cc4)CC3)ccc21 (stereo not given),x,x,-55,6,x,x,
Nc1nonc1-c1cnon1,x,x,-22,9,x,x,
CC1(C)C2C[C@@H](O)[C@]3(C)C(CC[C@@]4(C)[C@H](c5ccoc5)CC5OC543)[C@@]2(C)[C@@H](O)C[C@H]1O (stereo not given in full),x,x,9,5,x,x,
O=C(O)CC1OCC=C2CN3CCC45c6ccccc6NC4C1C2CC35 (stereo not given),x,3,27,8,x,-12,
O=C(Nc1cccnc1)c1c(O)c2c(n(Cc3ccccc3)c1=O)CCCC2,4,5,34,2,19*,12,NPY1 antag ctr=1;NPY2 antag conf=4
COc1ccc(C2NCc3ccc4c(c3-n3cccc32)OCO4)cc1O (stereo not given),18,-34,-24,16,19*,-27,NPY1 antag ctr=21*;NPY2 antag conf=37*
COC(=O)CC1=C(C(=O)OC)C2(C(=O)Nc3ccc(F)cc32)C(C#N)=C(N)O1 (stereo not given),x,x,23,14,x,x,
CC(=O)C1CC[C@H]2C3CC[C@H]4C[C@H](O)CC[C@]4(C)C3CC[C@]12C (stereo not given in full),x,x,50,19,x,x,EP2 cAMP induct=i
O=C(N=Nc1c(O)[nH]c(=O)[nH]c1=O)C1COc2cc3ccccc3cc2O1 (stereo not given),25*,-13,8,8,x,-12,NPY-Y1 ant conf=9;NPY2 antag ctr=8
O=C1NC(=O)N(Cc2ccccc2)C(=O)/C1=C\c1ccco1,10,-7,-53,17,x,-2,
O=C(c1cccs1)c1cn(Cc2ccccc2Cl)c2ccccc12,16,-31,74*,9,19*,-11,NPY1 antag ctr=21*;NPY2 antag conf=16;EP2 cAMP induct=i
CCC(C)N1CCN(Cc2ccc(C)cc2)CC1 (stereo not given),x,x,0,14,x,x,
Nc1ccc([As](=O)(O)O)cc1,-1,-2,33,16,-3,9,
C=CCc1cc(C=C2C(=O)N(C)C(=O)N(C)C2=O)cc(OCC)c1OCc1ccccc1,6,2,88*,5,7,-2,EP2 cAMP induct=i
O=C(CNC(=O)c1ccc(Cl)cc1)Nc1ccc(Br)cc1C(=O)c1ccccc1,16,-33,34,4,12,-6,
O=C(c1ccco1)c1cn(Cc2ccc(Cl)cc2)c2ccccc12,33*,-64,36,18,17,-26,NPY-Y1 ant conf=20*;NPY2 antag ctr=15
Cc1[nH]c2ccc(F)cc2c1CC(=O)N(CCN(C)C)Cc1ccccc1F,x,x,-81,5,x,x,
Cc1cccc(OP(=O)(NCc2ccccc2)Oc2cccc(C)c2)c1,7,-21,-3,10,19*,-9,NPY1 antag ctr=18;NPY2 antag conf=6
COC[C@H]1OC(=O)c2coc3c2[C@@]1(C)C1=C(C3=O)C2CCC(=O)[C@@]2(C)C[C@H]1OC(C)=O (stereo not given in full),x,x,50,15,x,x,EP2 cAMP induct=i
CCN1CC2(C)CC[C@H](OC)[C@]34C2[C@H](O)C2(OCO[C@@]25C[C@H](OC)[C@H]2C[C@]3(O)C5[C@H]2O)C14,x,x,-4,9,x,x,
CCOP(=S)(OCC)Oc1nc(Cl)c(Cl)cc1Cl,x,x,68*,7,x,x,EP2 cAMP induct=+
COC(=O)[C@@H]1C[C@@]1(C)[C@@H](NP(=O)(c1ccccc1)c1ccccc1)c1ccccc1,30*,-14,16,1,17,0,NPY-Y1 ant conf=18;NPY2 antag ctr=10
COc1cc(OC)c(OC)cc1CNCCc1ccc(OC)c(OC)c1,4,-1,67*,8,1,-1,EP2 cAMP induct=i
SMILES,NPY-Y1 antag,NPY1 pot ag,EP2 modulator,EP2 antag,NPY-Y2 antag,NPY2 pot ag,others
Clc1ccc(COC(Cn2ccnc2)c2ccc(Cl)cc2Cl)cc1 (stereo not given),15,-47,2,8,22*,0,NPY1 antag ctr=19;NPY2 antag conf=18*
CCCn1cc(CN2C3CCC2CC(O)(c2ccccc2F)C3)cn1 (stereo not given),x,x,-33,6,x,x,
Cc1nc(-c2ccc(F)cc2)c(CC(=O)N2CCCCC2CN2CCCCC2)s1 (stereo not given),x,x,-12,9,x,x,
Cc1nc2c(=O)n(C)c(=O)nc-2n(C)n1,4,-73,-164,34,4,-36,
CNCC(O)c1cccc(OC(=O)c2ccccc2C)c1 (stereo not given),22*,-30,-6,x,9,7,NPY-Y1 ant conf=3;NPY2 antag ctr=6
CCC(=NCCC(c1ccccc1)c1ccccc1)c1c(O)n(C)c(=O)n(C)c1=O,-1,8,34,6,24*,16,NPY1 antag ctr=16;NPY2 antag conf=27*
OCCOc1ccc(CN2C3CCC2CC(O)(c2ccccc2F)C3)cc1 (stereo not given),x,x,3,10,x,x,
COc1ccc(Nc2nc(CC(=O)N(C)CCN3CCCCC3)cs2)cc1,x,x,-15,4,x,x,
CCC(CC)N1CCN(Cc2ccccc2C)CC1,x,x,-10,3,x,x,
Cc1nc(-c2ccccc2)c(CC(=O)N2CCCCC2CN2CCCCC2)s1 (stereo not given),x,x,-19,4,x,x,
Cc1ccc2c(c1)C1CN(C)CCC1N2C(=O)c1cn(-c2ccccc2)nc1-c1ccccc1 (stereo not given),70*,-36,3,7,x,-18,NPY-Y1 ant conf=20;NPY2 antag ctr=25*
O=C(CNC(=O)c1cccc(Cl)c1)Nc1ccc(Br)cc1C(=O)c1ccccc1,18,-38,32,9,23*,-3,NPY1 antag ctr=12;NPY2 antag conf=13
O=C(CNC1CCCCC1)N1CCC2(CC1)OCCO2,7,9,73*!,7,3,-1,EP2 cAMP induct=i
CCNC(=O)[C@H]1O[C@@H](n2cnc3c(N)ncnc32)[C@H](O)[C@@H]1O,145*,-21,36,13,x,-53,NPY-Y1 ant conf=118*;NPY2 antag ctr=105*
